Source: ChEMBL document CHEMBL5058577, “EUbOPEN Chemogenomics Library 2 (Multiplex)” (2022)

System: HEK-293T
Experiment: Multiplex assay against HEK293T
Type: toxicity, cell-based
Details: human
How it was run: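 Cells were classed with CellPathfinder machine-learning gating, first as Hoechst high-intensity objects or normal cells, then (normal cells) as healthy, pyknosed or fragmented nuclei, and finally (pyknosed cells) as mitotic or apoptotic. Staining of live cells at seeding used Hoechst33342, BioTracker Green Microtubule Cytoskeleton Dye, MitoTracker Red and Annexin V Alexa Fluor 680, with imaging on a CQ1 microscope at 37°C and 5% CO2 after compound addition. Tubulin, mitochondrial-mass and membrane-permeability phenotypes are per cents of healthy-nucleus cells.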

[1] = 12 h, 1 µM, compound concentration 1 uM, replicate 1
[2] = 12 h, 1 µM, compound concentration 1 uM, replicate 2
[3] = 12 h, 10 µM, compound concentration 10 uM, replicate 1
[4] = 12 h, 10 µM, compound concentration 10 uM, replicate 2
[5] = 24 h, 1 µM, compound concentration 1 uM, replicate 1
[6] = 24 h, 1 µM, compound concentration 1 uM, replicate 2
[7] = 24 h, 10 µM, compound concentration 10 uM, replicate 1
[8] = 24 h, 10 µM, compound concentration 10 uM, replicate 2
[9] = 48 h, 1 µM, compound concentration 1 uM, replicate 1
[10] = 48 h, 1 µM, compound concentration 1 uM, replicate 2
[11] = 48 h, 10 µM, compound concentration 10 uM, replicate 1
[12] = 48 h, 10 µM, compound concentration 10 uM, replicate 2

COC(c1ccccc1)(c1ccccc1)[C@H](Oc1nc(C)cc(C)n1)C(=O)O [AMBRISENTAN]
Population Apoptotic (%) [1]: 38% | Population Fragmented Nuclei (%) [1]: 7% | Population Healthy Nuclei (%) [1]: 75% | Population Hoechst High Intensity Objects (%) [1]: 6% | Population Membrane Permeable-Phenotype (%) [1]: 0% | Population Mitochondria Different-Phenotype (%) [1]: 53% | Population Mitotic Cells (%) [1]: 61% | Population Normal (%) [1]: 93% | Population Pyknosed Nuclei (%) [1]: 16% | Population Tubulin-Different-Phenotype (%) [1]: 30% | Total Cell Count [1]: 249 | Population Healthy Nuclei (%) [2]: 81% | Population Hoechst High Intensity Objects (%) [2]: 11% | Population Mitochondria Different-Phenotype (%) [2]: 63% | Population Normal (%) [2]: 88% | Population Pyknosed Nuclei (%) [2]: 10% | Population Tubulin-Different-Phenotype (%) [2]: 23% | Total Cell Count [2]: 326 | Population Apoptotic (%) [3]: 33% | Population Fragmented Nuclei (%) [3]: 8% | Population Healthy Nuclei (%) [3]: 76% | Population Hoechst High Intensity Objects (%) [3]: 6% | Population Membrane Permeable-Phenotype (%) [3]: 0% | Population Mitochondria Different-Phenotype (%) [3]: 47% | Population Mitotic Cells (%) [3]: 66% | Population Normal (%) [3]: 93% | Population Pyknosed Nuclei (%) [3]: 15% | Population Tubulin-Different-Phenotype (%) [3]: 23% | Total Cell Count [3]: 383 | Population Apoptotic (%) [4]: 56% | Population Fragmented Nuclei (%) [4]: 5% | Population Healthy Nuclei (%) [4]: 80% | Population Hoechst High Intensity Objects (%) [4]: 13% | Population Mitochondria Different-Phenotype (%) [4]: 57% | Population Mitotic Cells (%) [4]: 43% | Population Normal (%) [4]: 86% | Population Pyknosed Nuclei (%) [4]: 14% | Population Tubulin-Different-Phenotype (%) [4]: 18% | Total Cell Count [4]: 262 | Population Apoptotic (%) [5]: 37% | Population Fragmented Nuclei (%) [5]: 9% | Population Healthy Nuclei (%) [5]: 76% | Population Hoechst High Intensity Objects (%) [5]: 4% | Population Membrane Permeable-Phenotype (%) [5]: 1% | Population Mitochondria Different-Phenotype (%) [5]: 30% | Population Mitotic Cells (%) [5]: 62% | Population Normal (%) [5]: 95% | Population Pyknosed Nuclei (%) [5]: 14% | Population Tubulin-Different-Phenotype (%) [5]: 19% | Total Cell Count [5]: 313 | Population Apoptotic (%) [6]: 43% | Population Healthy Nuclei (%) [6]: 82% | Population Hoechst High Intensity Objects (%) [6]: 7% | Population Membrane Permeable-Phenotype (%) [6]: 0% | Population Mitochondria Different-Phenotype (%) [6]: 39% | Population Mitotic Cells (%) [6]: 56% | Population Normal (%) [6]: 92% | Population Pyknosed Nuclei (%) [6]: 8% | Population Tubulin-Different-Phenotype (%) [6]: 16% | Total Cell Count [6]: 404 | Population Apoptotic (%) [7]: 30% | Population Fragmented Nuclei (%) [7]: 10% | Population Healthy Nuclei (%) [7]: 73% | Population Hoechst High Intensity Objects (%) [7]: 4% | Population Membrane Permeable-Phenotype (%) [7]: 0% | Population Mitochondria Different-Phenotype (%) [7]: 34% | Population Mitotic Cells (%) [7]: 69% | Population Normal (%) [7]: 95% | Population Pyknosed Nuclei (%) [7]: 15% | Population Tubulin-Different-Phenotype (%) [7]: 18% | Total Cell Count [7]: 441 | Population Apoptotic (%) [8]: 44% | Population Fragmented Nuclei (%) [8]: 8% | Population Healthy Nuclei (%) [8]: 78% | Population Hoechst High Intensity Objects (%) [8]: 12% | Population Mitochondria Different-Phenotype (%) [8]: 41% | Population Mitotic Cells (%) [8]: 55% | Population Normal (%) [8]: 87% | Population Pyknosed Nuclei (%) [8]: 12% | Population Tubulin-Different-Phenotype (%) [8]: 17% | Total Cell Count [8]: 318 | Population Apoptotic (%) [9]: 27% | Population Fragmented Nuclei (%) [9]: 17% | Population Healthy Nuclei (%) [9]: 72% | Population Hoechst High Intensity Objects (%) [9]: 2% | Population Membrane Permeable-Phenotype (%) [9]: 3% | Population Mitochondria Different-Phenotype (%) [9]: 22% | Population Mitotic Cells (%) [9]: 72% | Population Normal (%) [9]: 97% | Population Pyknosed Nuclei (%) [9]: 10% | Population Tubulin-Different-Phenotype (%) [9]: 13% | Total Cell Count [9]: 600 | Population Apoptotic (%) [10]: 40% | Population Fragmented Nuclei (%) [10]: 12% | Population Healthy Nuclei (%) [10]: 80% | Population Hoechst High Intensity Objects (%) [10]: 3% | Population Membrane Permeable-Phenotype (%) [10]: 0% | Population Mitochondria Different-Phenotype (%) [10]: 23% | Population Mitotic Cells (%) [10]: 59% | Population Normal (%) [10]: 96% | Population Pyknosed Nuclei (%) [10]: 7% | Population Tubulin-Different-Phenotype (%) [10]: 10% | Total Cell Count [10]: 605 | Population Apoptotic (%) [11]: 26% | Population Fragmented Nuclei (%) [11]: 14% | Population Healthy Nuclei (%) [11]: 77% | Population Hoechst High Intensity Objects (%) [11]: 2% | Population Membrane Permeable-Phenotype (%) [11]: 1% | Population Mitochondria Different-Phenotype (%) [11]: 18% | Population Mitotic Cells (%) [11]: 73% | Population Normal (%) [11]: 97% | Population Pyknosed Nuclei (%) [11]: 8% | Population Tubulin-Different-Phenotype (%) [11]: 13% | Total Cell Count [11]: 711 | Population Apoptotic (%) [12]: 53% | Population Healthy Nuclei (%) [12]: 79% | Population Hoechst High Intensity Objects (%) [12]: 7% | Population Membrane Permeable-Phenotype (%) [12]: 0% | Population Mitochondria Different-Phenotype (%) [12]: 27% | Population Mitotic Cells (%) [12]: 46% | Population Normal (%) [12]: 92% | Population Pyknosed Nuclei (%) [12]: 5% | Population Tubulin-Different-Phenotype (%) [12]: 15% | Total Cell Count [12]: 480
